Measured values reported in ChEMBL document CHEMBL4382268, “Glycyrrhetinic acid derivatives containing aminophosphonate ester species as multidrug resistance reversers that block the NF-κB pathway and cell proliferation” (Bioorg Med Chem Lett, 2018).

Legend:
A549 [1] = assay: Antimigratory activity against human A549 cells after 24 hrs by crystal violet staining based fluorescence microscopic analysis; assay type: functional, cell-based
Summary of the method: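 Transwell migration of A549 cells incubated at 5, 10 and 20 µM for 24 h. Performed three times, representative images shown.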

[2] = Inhibition of TNF-alpha induced NF-kappaB activation in human A549 cells after 7 hrs by Bright-Glo luciferase reporter gene assay; assay type: cell-based; details: Homo sapiens, A549, 7 h; read-out: IC50
Summary of the method: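 A549 cells transiently cotransfected with an NF-κB-Luc reporter and stimulated with TNF-α. Luciferase read-out of inhibition gives IC50, the mean of at least three independent experiments each with triplicates.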

A549 [3] = assay: Induction of apoptosis in human A549 cells assessed as viable cells at 20 uM after 24 hrs by annexin V-FITC/propidium iodide staining-based flow cytometry analysis (reference value: 96.0%); assay type: functional; details: A549, 24 h, read-out: Activity
Summary of the method: (§1)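 A549 cells treated at 5, 10 and 20 µM for 24 h, then harvested and stained with Annexin V-FITC and PI. Flow cytometry quadrants: Q1 necrotic, Q2 late apoptotic/necrotic, Q3 early apoptotic, Q4 living. Performed three times.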

A549 [4] = assay: Antiproliferative activity against human A549 cells after 48 hrs by MTT assay; assay type: functional, cell-based; details: A549, 48 h
Summary of the method: (§2)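 MTT read-out of antiproliferative activity across cancer lines HepG-2, NCI-H460, MGC-803, A549 and MG-63 and normal liver line HL-7702. IC50 given as mean ± S.D. of three separate experiments, each run in triplicate.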

A549 [5] = assay: Induction of apoptosis in human A549 cells assessed as early apoptotic cells at 10 uM after 24 hrs by annexin V-FITC/propidium iodide staining-based flow cytometry analysis (reference value: 1.28%); assay type: functional; summary of the method: as §1
A549 [6] = assay: Cell cycle arrest in human A549 cells assessed as accumulation at S phase at 5 uM after 24 hrs by propidium iodide staining based flow cytometry (reference value: 38.76%); assay type: functional
A549 [7] = assay: Cell cycle arrest in human A549 cells assessed as accumulation at G1 phase at 5 uM after 24 hrs by propidium iodide staining based flow cytometry (reference value: 47.0%); assay type: functional
A549 [8] = assay: Induction of apoptosis in human A549 cells assessed as early apoptotic cells at 20 uM after 24 hrs by annexin V-FITC/propidium iodide staining-based flow cytometry analysis (reference value: 1.28%); assay type: functional; summary of the method: as §1
MGC-803 = assay: Antiproliferative activity against human MGC803 cells after 48 hrs by MTT assay; assay type: functional, cell-based; details: MGC-803, 48 h; summary of the method: as §2
A549 [9] = assay: Induction of apoptosis in human A549 cells assessed as early apoptotic cells at 5 uM after 24 hrs by annexin V-FITC/propidium iodide staining-based flow cytometry analysis (reference value: 1.28%); assay type: functional; summary of the method: as §1
A549 [10] = assay: Induction of apoptosis in human A549 cells assessed as late apoptotic cells at 20 uM after 24 hrs by annexin V-FITC/propidium iodide staining-based flow cytometry analysis (reference value: 2.20%); assay type: functional; summary of the method: as §1

## CCOP(=O)(OCC)C(Nc1ccc(CC(=O)NCCCCNC(=O)[C@@]2(C)CC[C@]3(C)CC[C@]4(C)C(=CC(=O)[C@@H]5[C@@]6(C)CC[C@H](OC(C)=O)C(C)(C)[C@@H]6CC[C@]54C)[C@@H]3C2)cc1)c1ccc(F)cc1 (stereo partly specified)
A549 [1]
  Activity: Dose-dependent effect
[2]
  IC50: 0.97 µM
A549 [3]
  viability at 20 µM: 40.3%
A549 [4]
  IC50: 6.25 µM
A549 [5]
  Activity: 19.1%
A549 [6]
  Activity: 40.09%
A549 [7]
  Activity: 59.91%
A549 [8]
  Activity: 19.5%
MGC-803
  IC50: 8.73 µM
A549 [9]
  Activity: 1.96%
A549 [10]
  Activity: 39.7%
